Experimental data of several laboratories.
Protocols differ between the studies behind these lines.
Target: Tyrosine-protein kinase Srms (SRMS, Homo sapiens, UniProt Q9H3Y6)

Cc1sc(C(=O)NC2COC2)cc1-n1cc(NC(=O)Nc2c(F)cccc2Cl)cn1  remaining activity (enzyme activity; inhibitor; 10 µM): 104%
CNC(=O)c1cc2c(Oc3ccc(NC(=O)C4(C(=O)Nc5ccc(F)cc5)CC4)cc3)ccnc2cc1OC  inhibition (enzyme activity; inhibitor; radiometric; 1 µM): 97%
CN1CC(Oc2cnc(C#N)cc2-c2ccn3nc(NC(=O)C4CC4)cc3c2)C1  inhibition (enzyme activity; inhibitor; 1 µM): 4%
CNCc1ccccc1-c1csc([C@H](C)Nc2nc(C)nc3cc(OC)c(OC)cc23)c1  remaining binding (cell-free assay; competition with immobilised ligand; 1 µM): 88%
C[S+]([O-])c1ccc(-c2nc(-c3ccncc3)c(-c3ccc(F)cc3)[nH]2)cc1 (stereo not shown)  remaining signal (cell-free assay; 0.5 µM): 102%
O=C(Nc1cnn(-c2csc(C(=O)NC3COC3)c2)c1)Nc1ccccc1Cl  remaining activity (enzyme activity; inhibitor; 5 µM): 99.8%
O=C1Nc2ccc(Cl)cc2C1=Cc1cc(Cl)c(O)c(Cl)c1  remaining signal (cell-free assay; 0.5 µM): 86.3%
FC(F)(F)c1ccc2c(c1)nc(-c1cccnc1)n2C1CC1  remaining binding (cell-free assay; competition with immobilised ligand; 1 µM): 95%
CC(C)(C)c1nc(-c2cccc(NS(=O)(=O)c3c(F)cccc3F)c2F)c(-c2ccnc(N)n2)s1  remaining activity (enzyme activity; inhibitor; radiometric; 1 µM): 10%
O=C(NC[C@@H]1[C@H]2CN(C(=O)OCc3cc(C(F)(F)F)cc(C(F)(F)F)c3)C[C@@H]12)c1ccc2[nH]nnc2c1  remaining binding (cell-free assay; competition with immobilised ligand; 1 µM): 83%
CC(C)(O)[C@H]1CC[C@H](Nc2ccc3ncc(-c4cccc(C(F)(F)F)c4)n3n2)CC1  remaining activity (enzyme activity; inhibitor; 1 µM): 96.5%
COc1cc2ncnc(Nc3ccc(Oc4ccccc4)cc3C)c2cc1OC  inhibition (enzyme activity; inhibitor; 1 µM): 84%
Cc1cc(-n2nc(Cc3cc(F)cc(C(F)(F)F)c3)nc2C)ccc1C(N)=O  remaining binding (cell-free assay; competition with immobilised ligand; 1 µM): 98%
